Results as given in ChEMBL document CHEMBL2385051, “Facile synthesis of new imidazo[1,2-a]pyridines carrying 1,2,3-triazoles via click chemistry and their antiepileptic studies” (Bioorg Med Chem Lett, 2013).
Calls of active or inactive are those of the source. The calls are words filed in the database; no cut-off is given here.

Legend:
Mus musculus [1] = assay: Anticonvulsant activity in NMRI mouse assessed as protection against subcutaneous pentylene tetrazole-induced seizure at 20 to 100 mg/kg, ip after 0.5 hrs; assay type: functional, organism-based
Summary of the method: (§1)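 Mice received 20, 40 and 100 mg/kg test doses. Seizures were induced by electrical shock (MES) or PTZ injection (scPTZ) at 0.5 and 4 h after dosing. The value recorded is the minimal dose protecting more than 50% of mice against seizure.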

Mus musculus [2] = assay: Anticonvulsant activity in NMRI mouse assessed as protection against maximal electroshock-induced seizures at 20 to 100 mg/kg, ip after 0.5 hrs; assay type: functional, organism-based; summary of the method: as §1
Mus musculus [3] = assay: Neurotoxicity in NMRI mouse assessed as minimal motor impairment at 20 to 100 mg/kg, ip after 0.5 hrs by rotarod test; assay type: toxicity, organism-based; design: dose 20-100 mg/kg, route intraperitoneal; conditions: in vivo
Summary of the method: (§2)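 Rotarod motor-impairment test in mice given 20, 40 and 100 mg/kg doses, read 0.5 and 4 h after administration. The value recorded is the minimal dose producing toxicity in more than 50% of mice.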

Mus musculus [4] = assay: Neurotoxicity in NMRI mouse assessed as minimal motor impairment at 20 to 100 mg/kg, ip after 4 hrs by rotarod test; assay type: toxicity, organism-based; design: dose 20-100 mg/kg, route intraperitoneal; conditions: in vivo; summary of the method: as §2
Mus musculus [5] = assay: Anticonvulsant activity in NMRI mouse assessed as protection against maximal electroshock-induced seizures at 20 to 100 mg/kg, ip after 4 hrs; assay type: functional, organism-based; summary of the method: as §1
Mus musculus [6] = assay: Anticonvulsant activity in NMRI mouse assessed as protection against subcutaneous pentylene tetrazole-induced seizure at 20 to 100 mg/kg, ip after 4 hrs; assay type: functional, organism-based; summary of the method: as §1
Mus musculus [7] = assay: Anticonvulsant activity in ip dosed NMRI mouse assessed as dose required to cause protection against maximal electroshock-induced seizures after 0.5 hrs; assay type: functional; conditions: read-out: MED; summary of the method: as §1
Mus musculus [8] = assay: Anticonvulsant activity in ip dosed NMRI mouse assessed as dose required to cause protection against maximal electroshock-induced seizures after 4 hrs; assay type: functional; conditions: read-out: MED; summary of the method: as §1
Mus musculus [9] = assay: Anticonvulsant activity in ip dosed NMRI mouse assessed as dose required to cause protection against subcutaneous pentylene tetrazole-induced seizure after 4 hrs; assay type: functional; conditions: read-out: MED; summary of the method: as §1
Mus musculus [10] = assay: Anticonvulsant activity in ip dosed NMRI mouse assessed as dose required to cause protection against subcutaneous pentylene tetrazole-induced seizure after 0.5 hrs; assay type: functional; conditions: read-out: MED; summary of the method: as §1
[11] = Neurotoxicity in ip dosed NMRI mouse assessed as dose required to cause minimal motor impairment after 4 hrs by rotarod test; assay type: toxicity, organism-based; conditions: in vivo, read-out: MTC50; summary of the method: as §2

SMILES	Activity (Mus musculus [1])	Activity (Mus musculus [2])	Activity (Mus musculus [3])	Activity (Mus musculus [4])	Activity (Mus musculus [5])	Activity (Mus musculus [6])	minimal effective dose (Mus musculus [7]) [mg/kg]	minimal effective dose (Mus musculus [8]) [mg/kg]	minimal effective dose (Mus musculus [9]) [mg/kg]	minimal effective dose (Mus musculus [10]) [mg/kg]	TD50 at 4 h [11] [mg/kg]
Cc1ccc(Cn2cc(CO/N=C/c3c(-c4ccccc4)nc4c(C)cccn34)nn2)cc1	inactive	inactive	Non-toxic	Non-toxic	inactive	inactive					
O/N=C/c1c(-c2ccccc2)nc2ccc(Br)cn12	inactive	inactive	Non-toxic	Non-toxic	inactive	inactive					
O=C1NC(=O)C(c2ccccc2)(c2ccccc2)N1 [PHENYTOIN]							20	20			
C#CCO/N=C/c1c(-c2ccc(C)cc2)nc2ccc(Br)cn12		inactive	Non-toxic	Non-toxic				20	40	20	
Cc1cccn2c(/C=N/O)c(-c3ccccc3)nc12	inactive	inactive	Non-toxic	Non-toxic	inactive	inactive					
O/N=C/c1c(-c2ccc(F)cc2)nc2ccc(Br)cn12		inactive	Non-toxic	Non-toxic	inactive				40	40	
Cc1ccc(Cn2cc(CO/N=C/c3c(-c4ccc(F)cc4)nc4ccc(Br)cn34)nn2)cc1	inactive	inactive	Non-toxic	Non-toxic	inactive				100		
Cc1ccc(-c2nc3ccc(Br)cn3c2/C=N/OCc2cn(Cc3ccc(C#N)cc3)nn2)cc1		inactive	Non-toxic	Non-toxic	inactive				40	40	
COc1ccc(Cn2cc(CO/N=C/c3c(-c4ccccc4)nc4c(C)cccn34)nn2)cc1		inactive	Non-toxic	Non-toxic				40	100	40	
Cc1cccn2c(/C=N/OCc3cn(Cc4ccc(C#N)cc4)nn3)c(-c3ccccc3)nc12	inactive	inactive	Non-toxic	Non-toxic	inactive				40		
COc1ccc(Cn2cc(CO/N=C/c3c(-c4ccc(C)cc4)nc4c(C)cccn34)nn2)cc1		inactive	Non-toxic	Non-toxic				100	100	40	
C#CCO/N=C/c1c(-c2ccccc2)nc2ccc(Br)cn12	inactive	inactive	Non-toxic	Non-toxic	inactive	inactive					
COc1ccc(Cn2cc(CO/N=C/c3c(-c4ccc(C)cc4)nc4ccc(Br)cn34)nn2)cc1	inactive	inactive	Non-toxic	Non-toxic	inactive				40		
COc1ccc(Cn2cc(CO/N=C/c3c(-c4ccc(F)cc4)nc4c(C)cccn34)nn2)cc1		inactive	Non-toxic	Non-toxic	inactive				40	40	
COc1ccc(Cn2cc(CO/N=C/c3c(-c4ccccc4)nc4ccc(Br)cn34)nn2)cc1	inactive	inactive	Non-toxic	Non-toxic	inactive				40		
Cc1cccn2c(/C=N/O)c(-c3ccc(F)cc3)nc12	inactive	inactive	Non-toxic	Non-toxic	inactive				40		
Cc1ccc(Cn2cc(CO/N=C/c3c(-c4ccc(C)cc4)nc4c(C)cccn34)nn2)cc1	inactive	inactive	Non-toxic	Non-toxic	inactive	inactive					

SMILES	Activity (Mus musculus [1])	Activity (Mus musculus [2])	Activity (Mus musculus [3])	Activity (Mus musculus [4])	Activity (Mus musculus [5])	Activity (Mus musculus [6])	minimal effective dose (Mus musculus [7]) [mg/kg]	minimal effective dose (Mus musculus [8]) [mg/kg]	minimal effective dose (Mus musculus [9]) [mg/kg]	minimal effective dose (Mus musculus [10]) [mg/kg]	TD50 at 4 h [11] [mg/kg]
Cc1cccn2c(/C=N/OCc3cn(Cc4ccc([N+](=O)[O-])cc4)nn3)c(-c3ccccc3)nc12	inactive	inactive	Non-toxic	Non-toxic	inactive	inactive					
C#CCO/N=C/c1c(-c2ccc(F)cc2)nc2c(C)cccn12	inactive	inactive	Non-toxic	Non-toxic	inactive				100		
Cc1ccc(Cn2cc(CO/N=C/c3c(-c4ccc(F)cc4)nc4c(C)cccn34)nn2)cc1	inactive	inactive	Non-toxic	Non-toxic	inactive				40		
CN1C(=O)CN=C(c2ccccc2)c2cc(Cl)ccc21 [DIAZEPAM]			Non-toxic	Non-toxic					20	20	
Cc1ccc(-c2nc3c(C)cccn3c2/C=N/OCc2cn(Cc3ccc(C#N)cc3)nn2)cc1	inactive	inactive	Non-toxic		inactive				100		100
O=[N+]([O-])c1ccc(Cn2cc(CO/N=C/c3c(-c4ccc(F)cc4)nc4ccc(Br)cn34)nn2)cc1		inactive	Non-toxic					100	100	40	100
C#CCO/N=C/c1c(-c2ccccc2)nc2c(C)cccn12	inactive	inactive	Non-toxic	Non-toxic	inactive				100		
N#Cc1ccc(Cn2cc(CO/N=C/c3c(-c4ccc(F)cc4)nc4ccc(Br)cn34)nn2)cc1	inactive	inactive	Non-toxic					100	100		100
Cc1ccc(Cn2cc(CO/N=C/c3c(-c4ccc(C)cc4)nc4ccc(Br)cn34)nn2)cc1		inactive	Non-toxic	Non-toxic	inactive				100	40	
Cc1ccc(-c2nc3c(C)cccn3c2/C=N/O)cc1		inactive	Non-toxic	Non-toxic				40	40	20	
N#Cc1ccc(Cn2cc(CO/N=C/c3c(-c4ccccc4)nc4ccc(Br)cn34)nn2)cc1		inactive	Non-toxic	Non-toxic				100	20	20	
Cc1ccc(-c2nc3ccc(Br)cn3c2/C=N/O)cc1		inactive	Non-toxic	Non-toxic				100	20	20	
C#CCO/N=C/c1c(-c2ccc(F)cc2)nc2ccc(Br)cn12		inactive	Non-toxic	Non-toxic	inactive	inactive				40	
Cc1ccc(Cn2cc(CO/N=C/c3c(-c4ccccc4)nc4ccc(Br)cn34)nn2)cc1	inactive	inactive	Non-toxic	Non-toxic	inactive	inactive					
O=[N+]([O-])c1ccc(Cn2cc(CO/N=C/c3c(-c4ccccc4)nc4ccc(Br)cn34)nn2)cc1		inactive	Non-toxic	Non-toxic				40	40	20	
COc1ccc(Cn2cc(CO/N=C/c3c(-c4ccc(F)cc4)nc4ccc(Br)cn34)nn2)cc1	inactive	inactive	Non-toxic	Non-toxic	inactive	inactive					
